ChEMBL document CHEMBL1148329, “Synthesis and structure-activity studies on N-[5-(1H-imidazol-4-yl)-5,6,7,8-tetrahydro-1-naphthalenyl]methanesulfonamide, an imidazole-containing alpha(1A)-adrenoceptor agonist” (J Med Chem, 2004)

Legend:
[1] = molecular target: T1, Alpha-1A adrenergic receptor (Oryctolagus cuniculus) (UniProt O02824); test: Functional agonism of the compounds to constrict tissue containing the alpha-1A adrenergic receptor in rabbit urethra; type: tissue-based
T1 sequence (whole entry): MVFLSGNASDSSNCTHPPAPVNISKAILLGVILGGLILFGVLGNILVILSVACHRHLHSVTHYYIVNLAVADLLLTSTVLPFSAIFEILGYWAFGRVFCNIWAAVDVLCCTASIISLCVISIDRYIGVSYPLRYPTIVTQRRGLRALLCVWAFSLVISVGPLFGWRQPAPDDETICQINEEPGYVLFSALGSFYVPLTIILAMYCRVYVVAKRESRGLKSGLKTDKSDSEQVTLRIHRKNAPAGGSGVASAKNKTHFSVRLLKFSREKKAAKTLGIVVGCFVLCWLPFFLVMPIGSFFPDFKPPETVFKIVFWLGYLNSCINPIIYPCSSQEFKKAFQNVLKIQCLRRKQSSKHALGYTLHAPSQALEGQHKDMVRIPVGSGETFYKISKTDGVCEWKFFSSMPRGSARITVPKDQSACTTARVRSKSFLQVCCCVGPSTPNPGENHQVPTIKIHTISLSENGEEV
Outline: (§1)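 α1-agonist dose–response curves in isolated tissue: rabbit urethra (α1A), rat spleen (α1B), rat aorta (α1D). Agonist potency and efficacy read from the concentration–response curves.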

[2] = molecular target: T2, Alpha-1B adrenergic receptor (Rattus norvegicus) (UniProt P15823); test: Functional agonism of the compounds to constrict tissue containing the alpha-1B adrenergic receptor in rat spleen; type: tissue-based
T2 sequence (whole entry): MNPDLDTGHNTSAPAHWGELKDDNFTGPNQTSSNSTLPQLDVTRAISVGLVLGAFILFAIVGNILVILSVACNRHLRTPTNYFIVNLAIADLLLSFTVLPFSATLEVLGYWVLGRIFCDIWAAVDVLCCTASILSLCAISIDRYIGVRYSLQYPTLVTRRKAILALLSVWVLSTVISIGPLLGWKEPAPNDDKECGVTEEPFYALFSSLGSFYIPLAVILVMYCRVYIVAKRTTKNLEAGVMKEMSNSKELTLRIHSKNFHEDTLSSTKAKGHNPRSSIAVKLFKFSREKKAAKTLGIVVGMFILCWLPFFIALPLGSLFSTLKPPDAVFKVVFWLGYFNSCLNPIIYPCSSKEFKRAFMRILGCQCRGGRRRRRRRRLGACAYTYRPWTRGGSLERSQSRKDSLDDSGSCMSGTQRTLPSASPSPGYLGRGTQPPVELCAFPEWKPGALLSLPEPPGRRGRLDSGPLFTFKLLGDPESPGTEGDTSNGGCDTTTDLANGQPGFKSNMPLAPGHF
Outline: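 Agonist dose–response curves were run on isolated tissue: rabbit urethra for α1A, rat spleen for α1B, and rat aorta for α1D.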

[3] = molecular target: Alpha adrenergic receptor 1A and 1D (Rattus norvegicus) (UniProt P23944+P43140); test: Selectivity is ratio of pKi (binding affinity) of Alpha-1D to that of alpha1A; type: protein assay
[4] = molecular target: T3, Alpha-1B adrenergic receptor (Mesocricetus auratus, UniProt P18841); test: In vitro binding affinity towards alpha-1B adrenergic receptor of hamster clone in radioligand binding assay; type: single protein
T3 sequence (P18841 whole entry): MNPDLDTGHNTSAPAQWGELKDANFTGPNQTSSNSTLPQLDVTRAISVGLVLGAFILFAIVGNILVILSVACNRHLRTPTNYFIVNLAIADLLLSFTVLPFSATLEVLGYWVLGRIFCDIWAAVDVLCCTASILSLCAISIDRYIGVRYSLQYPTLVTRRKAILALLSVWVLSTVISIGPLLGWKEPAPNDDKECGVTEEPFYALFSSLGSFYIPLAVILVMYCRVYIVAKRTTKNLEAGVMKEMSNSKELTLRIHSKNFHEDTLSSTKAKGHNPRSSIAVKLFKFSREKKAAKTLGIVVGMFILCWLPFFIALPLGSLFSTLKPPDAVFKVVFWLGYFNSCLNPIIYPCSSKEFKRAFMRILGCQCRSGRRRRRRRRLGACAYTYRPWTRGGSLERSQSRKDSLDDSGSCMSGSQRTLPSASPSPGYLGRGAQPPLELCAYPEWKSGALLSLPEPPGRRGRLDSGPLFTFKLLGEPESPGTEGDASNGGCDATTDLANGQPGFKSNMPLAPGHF
Outline: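 Radioligand binding at α1 subtypes: α1A from rat submaxillary gland, α1B hamster clone, α1D rat clone. Run essentially per an earlier method.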

[5] = molecular target: T2, Alpha-1B adrenergic receptor (Rattus norvegicus); test: Efficacy relative to phenylephrine (PE) constriction of rat spleen containing alpha-1B adrenergic receptor; type: functional, tissue-based; outline: as §1
Canis familiaris [6] = test: Uroselectivity was determined by measuring effective dose required for 20 mmHg increase of mean arterial pressure (MAP) in vivo in dog; type: functional, Canis lupus familiaris, Artery
Outline: (§2)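 Dog model recording intraurethral pressure (IUP) and mean arterial pressure (MAP) simultaneously. Increasing iv doses given, maximal effect of each dose taken. Doses giving a 5 mmHg rise in IUP (ED Δ5) or 20 mmHg rise in MAP (ED Δ20) were calculated, in nmol/kg ± SEM, n ≥ 4 (2 or 3 where footnoted).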

[7] = Selectivity is ratio of efficacy of alpha-2A to that of alpha1A adrenoceptor; type: functional
[8] = molecular target: T4, Alpha-2B adrenergic receptor (Rattus norvegicus, UniProt P19328); test: In vitro binding affinity towards alpha-2B adrenergic receptor of rat neonatal lung in radioligand binding assay
T4 sequence (P19328 whole entry): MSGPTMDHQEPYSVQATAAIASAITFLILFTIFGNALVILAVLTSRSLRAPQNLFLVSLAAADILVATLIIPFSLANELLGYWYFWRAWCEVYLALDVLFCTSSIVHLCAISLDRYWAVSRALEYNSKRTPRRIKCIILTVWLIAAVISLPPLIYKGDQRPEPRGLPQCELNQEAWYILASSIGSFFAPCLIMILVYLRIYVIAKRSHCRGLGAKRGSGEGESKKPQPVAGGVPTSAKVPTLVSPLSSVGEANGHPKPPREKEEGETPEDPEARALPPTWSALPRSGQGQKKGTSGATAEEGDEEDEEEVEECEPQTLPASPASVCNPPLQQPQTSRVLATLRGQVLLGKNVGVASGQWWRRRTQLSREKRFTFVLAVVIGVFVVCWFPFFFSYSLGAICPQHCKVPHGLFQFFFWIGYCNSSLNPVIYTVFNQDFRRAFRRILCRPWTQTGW

[9] = molecular target: Alpha adrenergic receptor 1A and 1B (Rattus norvegicus) (UniProt P15823+P43140); test: Selectivity is ratio of pKi (binding affinity) of alpha-1B receptor to that of alpha-1A receptor.; type: protein assay
Rattus norvegicus = species: Rattus norvegicus; test: Relative affinities for alpha2B and alpha1A receptors
Canis familiaris [10] = test: Uroselectivity was determined by measuring effective dose required for 5 mmHg increase of intraurethral pressure (IUP) in vivo in dog; type: functional, Canis lupus familiaris; outline: as §2

Chain of Alpha adrenergic receptor 1A and 1B (Rattus norvegicus) (P43140 whole entry, looked up, one chain of several): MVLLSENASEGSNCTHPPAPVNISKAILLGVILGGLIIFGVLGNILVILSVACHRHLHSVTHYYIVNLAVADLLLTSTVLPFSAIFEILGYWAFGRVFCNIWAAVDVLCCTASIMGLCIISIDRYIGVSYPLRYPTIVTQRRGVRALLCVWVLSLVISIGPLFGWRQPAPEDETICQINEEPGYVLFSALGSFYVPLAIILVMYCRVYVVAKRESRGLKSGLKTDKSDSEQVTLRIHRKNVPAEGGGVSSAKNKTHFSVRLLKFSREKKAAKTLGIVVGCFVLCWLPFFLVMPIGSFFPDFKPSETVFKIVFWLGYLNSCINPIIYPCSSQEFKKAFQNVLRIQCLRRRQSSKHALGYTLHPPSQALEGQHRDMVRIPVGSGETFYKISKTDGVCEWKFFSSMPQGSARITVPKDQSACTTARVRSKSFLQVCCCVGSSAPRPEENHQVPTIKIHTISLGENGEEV

Row | SMILES | pD2 [1] | pD2 [2] | Selectivity [3] | Ki [4] [nM] | Efficacy [5] [%] | ED delta20 (Canis familiaris [6]) [nM/kg] | Selectivity [7] | Ki [8] [nM] | Selectivity [9] | Selectivity (Rattus norvegicus) | ED delta5 (Canis familiaris [10]) [nM/kg]
1 | CC(N)C(O)c1ccccc1 (stereo not given) [PHENYLPROPANOLAMINE] | 3.63 | 3.55 | 1 | 9550 | 34 | 330 | 0.03 | 263 | 1 | 0.03 | 1100
2 | O=C(Nc1cccc2c1CCCC2c1c[nH]cn1)C(F)(F)F (stereo not given) | 6.28 | 5.47 | 20 | > 10000 | 19 | 216 | 0.1 | 661 | 60 | 4 | 188
3 | O=S(=O)(CC(F)(F)F)Nc1cccc2c1CCCC2c1c[nH]cn1 (single isomer, unassigned; (+)) | 5.73 |  | > 80 | > 10000 |  | 450 | 0.14 | > 10000 | > 80 | > 80 | 156
4 | COc1ccc(OC)c(C(O)CN)c1 (stereo not given) [DESGLYMIDODRINE] | 5.15 | 4.07 | 0.8 |  | 68 | 250 | 0.001 | 1860 | 3 | 0.9 | 205
5 | CN(c1cccc2c1CCCC2c1c[nH]cn1)S(C)(=O)=O (stereo not given) | 6.16 | 5.65 | 3 | > 10000 |  | 225.3 | 0.12 | 912 | > 50 | 4 | 
